Measured values gathered from unrelated publications.
pKi: −log10 of the molar value.
Target: Carbonic anhydrase 2 (CA2, Homo sapiens, UniProt P00918)
Effect on: enzyme activity
Mode: inhibitor

Structure (SMILES) | test | pKi
OC1CCN(c2ccc(/C=N/NC(=S)NCCc3ccccc3)cc2)CC1 | – | 6.18
N#CSCc1cc(=O)oc2cc(O)ccc12 | stopped-flow | < 4.00
CCOCCn1c(C2CCN(CCc3ccc(C(C)(C)C(=O)O)cc3)CC2)nc2ccccc21 | absorbance | 5.07
C[C@H]1CCC[C@H](C(=O)Nc2nnc(S(N)(=O)=O)s2)C1 (racemic) | stopped-flow | 7.83
OC1CCN(c2ccc(/C=N/NC(=S)NCc3ccc(Cl)cc3)cc2)CC1 | – | 6.42
NS(=O)(=O)c1nnc(NC(=O)C2CCC3(CCC3)CC2)s1 | stopped-flow | 7.66
Cc1cccc(C)c1NC(=S)N/N=C/c1ccc(N2CCC(O)CC2)cc1 | – | 6.36
CCOC(=O)N1CCC(=C2c3ccc(Cl)cc3CCc3cccnc32)CC1 | absorbance | 5.08
OC1CCN(c2ccc(/C=N/NC(=S)Nc3ccc(Br)cc3)cc2)CC1 | – | 6.48
Cc1cncc(CN2CCC(=C3c4ccc(Cl)cc4CCc4cccnc43)CC2)c1 | absorbance | 5.04
NS(=O)(=O)c1cnc(NC(=O)CC2CCCCC2)s1 | stopped-flow | 7.27
OC1CCN(c2ccc(/C=N/NC(=S)Nc3ccccc3)cc2)CC1 | – | 6.30
CN(C)CCC(c1ccccc1)c1ccccn1 (centres unmarked) | absorbance | 4.85
Cc1ccccc1CC(=O)Nc1nnc(S(N)(=O)=O)s1 | stopped-flow | 7.59
COc1ccc(NC(=S)N/N=C/c2ccc(N3CCC(O)CC3)cc2)cc1 | – | 6.22
OC(Cn1cncn1)(Cn1cncn1)c1ccc(F)cc1F | absorbance | 5.10
NS(=O)(=O)c1nnc(NC(=O)CN2CC3CCC2CC3)s1 | stopped-flow | 7.36
Cc1c(Cl)c(=O)oc2cc(OCCCCSC#N)ccc12 | stopped-flow | < 4.00
CC1CCC(CC(=O)Nc2nnc(S(N)(=O)=O)s2)CC1 (centres unmarked) | stopped-flow | 7.65
C[C@H]1c2cccc(O)c2C(=O)C2=C(O)[C@]3(O)C(=O)C(C(N)=O)=C(O)[C@@H](N(C)C)[C@@H]3[C@@H](O)[C@@H]21 | absorbance | 5.05
